Among the data in ChEMBL document CHEMBL1138687, “Pharmacological exploitation of the alpha1-adrenoreceptor antagonist doxazosin to develop a novel class of antitumor agents that block intracellular protein kinase B/Akt activation” (J Med Chem, 2004) are IC50 values, retold here.

Structures are written as SMILES.

The test system of this test is PC-3. Description: Inhibition of prostate cancer (PC-3) cell proliferation. Format: functional, cell-based. The note with it: Homo sapiens. The essentials:
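PC-3 cells, 8000/well, grown in RPMI 1640 with 10% FBS at 37 °C, 5% CO2. Exposed to the test agent in 10% FBS-supplemented RPMI 1640 for 48 h in six replicates. MTT at 0.5 mg/mL then added for 2 h at 37 °C, reduced dye dissolved in DMSO, absorbance read at 570 nm. IC50 taken from cell viability.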
With `COc1cc2nc(N3CCN(C(=O)c4ccc(C(F)(F)F)cc4)CC3)nc(N)c2cc1OC`, the IC50 is greater than 100 µM. As for `COc1ccc(S(=O)(=O)N2CCN(c3nc(N)c4cc(OC)c(OC)cc4n3)CC2)cc1`, the IC50 was 39 µM. This lies in the double-digit micromolar range.

In the case of `COc1cc2nc(N3CCN(S(=O)(=O)c4cccc(C(=O)O)c4)CC3)nc(N)c2cc1OC`, the IC50 is 53 µM. This IC50 and that of the molecule before are within 1.5-fold of each other. In the case of `COc1cc2nc(N3CCN(S(=O)(=O)c4ccc(Cl)s4)CC3)nc(N)c2cc1OC` it was 25 µM; in that of `COc1cc2nc(N3CCN(S(=O)(=O)c4ccc(-c5ccccc5)cc4)CC3)nc(N)c2cc1OC`, 4.2 µM. To `COc1cc2nc(N3CCN(S(=O)(=O)c4ccc(N)cc4N)CC3)nc(N)c2cc1OC` belongs 67 µM; to `COc1cc2nc(N3CCN(S(=O)(=O)c4ccc(-c5cc6ccccc6c6ccccc56)cc4)CC3)nc(N)c2cc1OC`, 5.2 µM; to `COc1cc2nc(N3CCN(S(=O)(=O)c4ccc(-c5ccc(C(C)(C)C)cc5)cc4)CC3)nc(N)c2cc1OC`, 10 µM. In the case of `COc1cc2nc(N3CCN(S(=O)(=O)c4cc(C(=O)O)c(Cl)cc4Cl)CC3)nc(N)c2cc1OC` it was 52 µM; in that of `COc1cc2nc(N3CCN(C(=O)c4cccc(C#N)c4)CC3)nc(N)c2cc1OC`, 82 µM; in that of `COc1cc2nc(N3CCN(S(=O)(=O)c4ccc(S(C)(=O)=O)cc4)CC3)nc(N)c2cc1OC`, 17 µM. For `CCCOc1cc2nc(N3CCN(S(=O)(=O)c4ccc(-c5ccccc5)cc4)CC3)nc(N)c2cc1OCCC`, 2.5 µM corresponded to half-maximal inhibition (IC50). Take `CCCCOc1cc2nc(N3CCN(S(=O)(=O)c4ccc(-c5ccccc5)cc4)CC3)nc(N)c2cc1OCCCC`: the IC50 was found to be 3.5 µM. This IC50 and that of the molecule before are within 1.5-fold of each other. The molecule `COc1cc2nc(N3CCN(S(=O)(=O)c4cc(Cl)ccc4Cl)CC3)nc(N)c2cc1OC` displayed a concentration for half-maximal inhibition (IC50) of 60 µM. To `COc1cc2nc(N3CCN(C(=O)c4cccc5ccccc45)CC3)nc(N)c2cc1OC` belongs 59 µM; to `COc1cc2nc(N3CCN(S(=O)(=O)c4ccc5ccccc5c4)CC3)nc(N)c2cc1OC`, 15 µM. `COc1cc2nc(N3CCN(S(=O)(=O)c4ccc(OC(F)(F)F)cc4)CC3)nc(N)c2cc1OC` came in with a half-maximal inhibitory concentration (IC50) of 25 µM. To `COc1cc2nc(N3CCN(S(=O)(=O)c4ccccc4[N+](=O)[O-])CC3)nc(N)c2cc1OC` belongs 35 µM; to `COc1cc2nc(N3CCN(C(=O)c4ccc(C(C)(C)C)cc4)CC3)nc(N)c2cc1OC`, 47 µM. To `COc1ccc(C(=O)N2CCN(c3nc(N)c4cc(OC)c(OC)cc4n3)CC2)cc1OC` belongs 71 µM; to `COc1cc2nc(N3CCN(C(=O)c4ccc(N)cc4)CC3)nc(N)c2cc1OC`, greater than 100 µM; to `COc1cc2nc(N3CCN(S(=O)(=O)c4ccc(C(C)(C)C)cc4)CC3)nc(N)c2cc1OC`, 4.1 µM. In the case of `CC(C)Oc1cc2nc(N3CCN(S(=O)(=O)c4ccc(-c5ccccc5)cc4)CC3)nc(N)c2cc1OC(C)C` it was 24 µM. For the molecule `COc1cc2nc(N3CCN(S(=O)(=O)c4ccc(Br)cc4)CC3)nc(N)c2cc1OC`, it took 20 µM to reach half-maximal inhibition (IC50).

With `COc1cc2nc(N3CCN(S(=O)(=O)c4ccc([N+](=O)[O-])cc4)CC3)nc(N)c2cc1OC`, the half-inhibitory concentration (IC50) was found to be 36 µM. Compared with the last molecule, the IC50 is about 1.8-fold higher. In the case of `COc1cc2nc(N3CCN(C(=O)c4ccc(Cl)cc4)CC3)nc(N)c2cc1OC` it was 60 µM; in that of `COc1cc2nc(N3CCN(C(=O)c4ccc(C#N)cc4)CC3)nc(N)c2cc1OC`, 68 µM; in that of `C=CCOc1cc2nc(N3CCN(S(=O)(=O)c4ccc(-c5ccccc5)cc4)CC3)nc(N)c2cc1OCC=C`, 3.3 µM.

For `COc1cc2nc(N3CCN(S(=O)(=O)c4c(C(C)C)cc(C(C)C)cc4C(C)C)CC3)nc(N)c2cc1OC`, the IC50 is 24 µM. In the case of `COc1cc2nc(N3CCN(S(=O)(=O)c4cc(F)c(Cl)c(C(=O)O)c4)CC3)nc(N)c2cc1OC` it was 56 µM.

In the case of `COc1cc2nc(N3CCN(S(=O)(=O)c4ccc(C(=O)O)cc4)CC3)nc(N)c2cc1OC`, the 50% inhibitory concentration (IC50) came out at 53 µM. To `COc1cc2nc(N3CCN(S(=O)(=O)c4ccc(I)cc4)CC3)nc(N)c2cc1OC` belongs 15 µM; to `COc1cc2nc(N3CCN(S(=O)(=O)c4cccc([N+](=O)[O-])c4)CC3)nc(N)c2cc1OC`, 32 µM; to `COc1cc2nc(N3CCN(S(=O)(=O)c4ccc(-c5ccc(C)cc5)cc4)CC3)nc(N)c2cc1OC`, 3.4 µM. In the case of `COc1cc2nc(N3CCN(S(=O)(=O)c4ccc(-c5ccc(C(F)(F)F)cc5)cc4)CC3)nc(N)c2cc1OC` it was 3.3 µM. In the case of `COc1cc2nc(N3CCN(S(=O)(=O)c4cccc5ccccc45)CC3)nc(N)c2cc1OC` it was 14 µM; in that of `COc1cc2nc(N3CCN(C(=O)OCc4ccccc4)CC3)nc(N)c2cc1OC`, 63 µM. Molecule `CCCCc1ccc(-c2ccc(S(=O)(=O)N3CCN(c4nc(N)c5cc(OC)c(OC)cc5n4)CC3)cc2)cc1` returned an IC50 of 3.4 µM. Turning to `COc1cc2nc(N3CCN(S(=O)(=O)c4ccc(-c5ccc(S(C)(=O)=O)cc5)cc4)CC3)nc(N)c2cc1OC`, half-maximal inhibition (IC50) was put at 7.2 µM.

Regarding `COc1cc2nc(N3CCN(S(=O)(=O)c4ccc(C(F)(F)F)cc4)CC3)nc(N)c2cc1OC`, half-maximal inhibition (IC50) was put at 27 µM. This IC50 lies about 3.8-fold higher than the previous one.

The molecule `COc1cc2nc(N3CCN(C(=O)c4ccc([N+](=O)[O-])cc4)CC3)nc(N)c2cc1OC` yielded an IC50 of 75 µM. In the case of `COc1cc2nc(N3CCN(S(=O)(=O)c4ccc(Cl)cc4)CC3)nc(N)c2cc1OC` it was 23 µM. To `COc1cc2nc(N3CCN(S(=O)(=O)c4ccc(C)cc4)CC3)nc(N)c2cc1OC` belongs 30 µM; to `COc1cc2nc(N3CCN(S(=O)(=O)c4cccc5c(N(C)C)cccc45)CC3)nc(N)c2cc1OC`, 29 µM; to `COc1cc2nc(N3CCN(C(=O)C4COc5ccccc5O4)CC3)nc(N)c2cc1OC` (stereo not given) [DOXAZOSIN], 45 µM.
